Calb FLC = affects C. albicans growth with fluconazole; AID 1979; actives 0.57% (n = 300,000); C. albicans CaCi-2 (fluconazole-resistant clinical isolate) + fluconazole, Alamar Blue growth, 48 h; growth inhibition, % (no concentration beside the values);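 active means growth inhibition above about 58% in most replicates, limit read from the data, passing the limit was not always enough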;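 further: all wells also contain fluconazole at 8 µg/ml as a sub-toxic cotreatment; 0% = median of DMSO wells and 100% = median of geldanamycin control wells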
ASAP1 GAP inh = ASAP1 ArfGAP inhibition; Q9ULH1; ASAP1-stimulated ARF1 GTP hydrolysis, GDP FP detection; inhibition, % at 16.5 µM; actives 0.19% (n = 360,000); AID 624377; in the data active means inhibition above about 25%;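 further: 0% = vehicle with enzyme and substrate and 100% = no enzyme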
ARFGAP1 inhibitor = rat ARFGAP1 inhibition | Q62848 | Arfgap1-stimulated ARF1 GTP hydrolysis, GDP FP detection | inhibition, % at 16.5 µM | actives 0.26% (n = 360,000) | AID 651572;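 active means inhibition above a per-plate limit, mean inhibition of low control wells plus 3 SD, cut at about 25% in these data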;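 further: 0% = DMSO wells with enzyme and 100% = wells lacking Arfgap1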
Target sequence (Q62848 1-136 limits assumed): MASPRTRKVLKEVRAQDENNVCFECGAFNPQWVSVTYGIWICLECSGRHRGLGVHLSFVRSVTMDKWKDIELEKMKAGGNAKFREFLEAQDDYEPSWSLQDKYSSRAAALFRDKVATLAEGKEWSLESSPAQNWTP
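Material – truncated rat Arfgap1 GAP domain · Buffer or medium – HEPES-based buffer, pH 7.5 · Reagent – human ARF1(Δ1-17)-GTP substrate · Dosing – 16.5 µM single point, 1.26% DMSO · Schedule – GTP hydrolysis reaction 2 h at 25 °C · Technique – GDP detection by fluorescence polarization · Benchmarks – No-Arfgap1 wells (100%) versus DMSO full-reaction wells (0%) · Repeats – single replicate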
SKKanGAS inh = inhibitors of SKKanGAS S. pyogenes growth in kanamycin (SK-promoter or general growth effect); BacTiter-Glo, 6 h; inhibition, % at 7.5 µM; actives 1.3% (n = 300,000);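 active means mean replicate score, as percent of positive control median, at least 50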;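 further: strain carries kanamycin resistance gene driven by streptokinase promoter and grows in 40 µg/ml kanamycin; loss of luminescence reflects streptokinase promoter inhibition or plain growth inhibition; 0% = median of DMSO wells and 100% = positive control at its reference dose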
HGIII-sPLA2 inh = Inhibits HGIII-sPLA2 liposome hydrolysis, primary screen; inhibition, % at 12.2 µM; Q9NZ20; QFRET BODIPY PC-A2 liposome hydrolysis, fluorescence; actives 0.56% (n = 370,000);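 active means inhibition above mean plus 3 SD of compounds lying within the high and low control bounds, cut at about 19% in these data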;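 further: 0% = median of test compound wells and 100% = no enzyme DMSO wells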
Active calls of the source: *; . = no result given. This is a sample that favours compounds with a hit; in the whole collection about 2.3% have one here.

SMILES	Calb FLC	ASAP1 GAP inh	ARFGAP1 inhibitor	SKKanGAS inh	HGIII-sPLA2 inh
CCOC(=O)c1sc2ncnc(NCC(c3cccs3)N(C)C)c2c1C (centres undefined)	-3.6	-4.0	-1.2	53.4*	-2.1
CCOC(=O)[C@]12CCCC3=C1N(CCC3)C(=O)[C@@H](CC(=O)NCCCN1CCCC1=O)C2	.	.	.	.	-0.9
COC(=O)C(C)NC(=S)N1CCN(c2c(F)cc3c(=O)c(C(=O)O)cn(C4CC4)c3c2OC)CC1C (centres undefined)	-4.5	-0.7	-5.4	95.4*	0.9
O=[N+]([O-])c1ccc(Nc2ccccc2)c2nonc12	89.1*	7.7	1.1	3.9	1.5
COc1cc(N2N=C(c3ccccc3)CC2c2ccccc2)c(C=O)cc1C=O (centres undefined)	-4.3	8.7	-3.0	55.0*	-2.1
COC(=O)[C@]12C[C@H](CC(=O)NCc3ccc(OC)c(OC)c3)C(=O)N(Cc3cccc4ccccc34)C1=C[C@H](C(C)C)O[C@@H]2C1CC1	.	.	.	.	-2.0
O=C(OCn1ncc(Cl)c(Cl)c1=O)c1ccc(F)cc1	107.4*	.	.	3.8	.
COc1ccc2c(c1)C[C@@H](CON1C(C)(C)CCCC1(C)C)N2S(=O)(=O)c1ccc(C)cc1	.	.	.	.	-5.0
Cc1cc(-c2c(C)[nH]n(-c3ccc(Cl)cc3)c2=O)n(-c2ccc(Cl)cc2)n1	41.3	5.2	6.6	100.6*	6.4
O=[N+]([O-])c1ccc(O)c2ncccc12	98.9*	-4.2	3.1	43.9	-6.1
CC1=C/C(=N\NC(=S)NCCc2ccccc2)CC(C)(C)C1	96.0*	6.1	17.1	51.6*	18.2
O=C(CCl)Nc1ccc(-c2ccccc2)cc1	91.6*	9.0	1.3	5.8	6.9
CN1CCN(Cc2cc(COCc3ccccc3)c3cccnc3c2O)CC1	109.5*	-8.4	-7.5	3.2	-5.2
COC(=O)Cc1ccc(NC(=S)NNC(=O)c2ccccc2Br)cc1	49.6	6.6	13.3	-3.8	13.4
CCCc1cc(C(=O)Nc2sc3c(c2C#N)CCC3)no1	84.1*	0.6	-3.7	6.9	5.6
Cc1cccc(NC(c2ccc(C)s2)c2ccc3ccc(C)nc3c2O)n1 (centres undefined)	11.2	-2.0	-1.2	76.7*	3.8
CC1CCN(c2nc3ccccc3nc2C(C#N)C(=O)NC2CCCCC2)CC1 (centres undefined)	0.0	.	.	67.6*	.
CC(C)CCNC(=O)COC(=O)/C=C/c1ccc2ccccc2n1	44.3	-1.7	5.5	-9.2	-3.2
CCC[C@H]1[C@@H](NC(=O)C(c2ccccc2)c2ccccc2)CC[C@@]23CCCN2C(=O)CCC[C@@H]13	.	.	.	.	-22.2
Nc1ccc(N=Nc2ccccc2)c2cccnc12	35.2	-3.0	2.3	24.8	13.4
Cc1ccc2nc(NNC(=O)c3ccc(S(=O)(=O)N4CCc5ccccc5C4)cc3)sc2c1	58.6	2.5	15.3	79.4*	32.6*
O=S1(=O)c2c(cccc2N2CCSCC2)Oc2ccccc2CN1Cc1cn(Cc2cccc(F)c2)nn1	.	.	.	.	-7.5
FC(F)(F)c1cccc(Oc2nc(-c3ccccc3)nnc2C(F)(F)F)c1	7.9	0.9	6.1	3.9	-1.8
CCCC[C@@H]1C(=O)N2N=Cc3ccccc3[C@H]2N2N=Cc3ccccc3[C@@H]12	.	.	.	.	5.6
CC(=O)Nc1ccc(S(=O)(=O)N2CCN(c3nc(NC4CCCC4)c4ccccc4n3)CC2)cc1	2.1	17.6	39.4*	1.4	-41.0
SMILES	Calb FLC	ASAP1 GAP inh	ARFGAP1 inhibitor	SKKanGAS inh	HGIII-sPLA2 inh
N#C/C(=C(/O)c1cc2ccccc2o1)c1nc2ccccc2s1	41.1	0.1	7.1	61.0*	-3.0
COC(=O)c1cc2sccc2n1CC(=O)Nc1ccc(OC)c(OC)c1OC	-7.0	-1.0	5.8	21.7	-6.2
C/C(=N\Nc1ccc(F)cc1F)c1ccc(F)cc1	-10.5	.	.	7.0	.
CCCC(=O)NC(=S)Nc1cccc(Cl)c1N1CCCCC1	-9.2	-12.6	17.8	100.9*	0.6
O=C(Sc1cccc2cccnc12)c1ccc(F)cc1	.	6.5	10.9	.	-5.6
Cc1c(C(=O)Nc2nc3ccccc3[nH]2)oc2c(Cl)cccc12	2.1	10.1	9.0	66.8*	7.4
C=C(O[C@H]1[C@H](O)CC=C(C(=O)O)[C@@H]1O)C(=O)O	.	.	.	.	3.5
Cc1cc(C)n(-c2nc(SCC(=O)Nc3nccs3)c3c4c(sc3n2)COC(C)(C)C4)n1	-4.4	-2.8	-8.2	57.9*	4.8
Cc1ccc(N2C(=O)[C@@H]3[C@H](C2=O)C2c4ccccc4C=CN2[C@@H]3C(=O)c2ccco2)c(C)c1 (some centres undefined)	-2.3	12.0	4.5	1.9	-9.1
O=C(NN1C(=O)c2cc(Br)ccc2NC1c1cc(Br)cc(Br)c1O)c1ccncc1 (centres undefined)	1.0	-4.3	8.3	58.7*	-4.4
CN(C)C(CNc1ncnc2sccc12)c1cccs1 (centres undefined)	4.7	4.5	0.5	-11.0	3.8
Oc1ccc(N=Nc2ccc3c(c2)OCCO3)c2cccnc12	100.4*	-1.5	-17.1	87.6*	10.1
c1ccc(-c2nc(N3CCCCCC3)nc(-n3ccnc3)n2)cc1	-21.5	-1.6	8.0	86.0*	-4.6
COc1ccc(C=NCC2OCCc3ccccc32)cc1OC (centres undefined)	-27.1	-17.4	-1.0	1.3	7.2

Assay outcomes as filed in PubChem BioAssay.
